{"data": "Published values gathered from unrelated publications", "cell line": "HepG2", "observed": "cell growth or viability", "note": "Each line is one published result; the experiments were not run side by side."}
{"SMILES": "CCC1(c2ccc(N)cc2)CCC(=O)NC1=O (centres unmarked)", "test": "CCK-8", "setting": "48 h", "IC50": "> 50 µM"}
{"SMILES": "COc1c2ccoc2cc2oc(=O)ccc12", "test": "WST-1", "setting": "48 h", "IC50": "18.1 µM"}
{"SMILES": "Cl.O[C@]12C=C(c3nccc4c3[nH]c3ccccc34)[C@@H]3CCN(CCCC/C=C\\CC1)C[C@@]31C[C@@H]3/C=C\\CCCCN3[C@H]12", "test": "neutral red", "setting": "48 h", "IC50": "1.55 µg/mL"}
{"SMILES": "CC1=C(O)C(=O)C=C2C1=CC=C1[C@@]2(C)CC[C@@]2(C)[C@@H]3C[C@](C)(C(=O)O)CC[C@]3(C)CC[C@]12C", "test": "MTT", "setting": "48 h", "IC50": "1.23 µM"}
{"SMILES": "CC[C@@]1(OC(=O)C(C)c2cccc(C(=O)c3ccccc3)c2)C(=O)OCc2c1cc1n(c2=O)Cc2cc3cc4c(cc3nc2-1)OCO4 (some centres unmarked)", "test": "MTT", "IC50": "0.364 µM"}
{"SMILES": "O=c1ccc2cc3ccoc3cc2o1", "test": "WST-1", "setting": "48 h", "IC50": "17.2 µM"}
{"SMILES": "CC[C@@]1(OC(=O)[C@H](C)N)C(=O)OCc2c1cc1n(c2=O)Cc2cc3cc4c(cc3nc2-1)OCO4", "test": "MTT", "IC50": "0.101 µM"}
{"SMILES": "Nc1nc(-c2cccc(NC(=O)Nc3cccc(-c4c[nH]c(N)n4)c3)c2)c[nH]1", "test": "XTT", "setting": "24 h", "IC50": "850 µM"}
{"SMILES": "CC[C@@]1(OC(=O)Cc2c(C)n(C(=O)c3ccc(Cl)cc3)c3ccc(OC)cc23)C(=O)OCc2c1cc1n(c2=O)Cc2cc3cc4c(cc3nc2-1)OCO4", "test": "MTT", "IC50": "0.032 µM"}
{"SMILES": "Cl.Cl.Nc1nc(-c2cc(F)cc(NC(=O)Nc3cc(F)cc(-c4c[nH]c(N)n4)c3)c2)c[nH]1", "test": "XTT", "setting": "24 h", "IC50": "> 256 µg/mL"}
{"SMILES": "CC1=C(O)C(=O)C=C2C1=CC=C1[C@@]2(C)CC[C@@]2(C)[C@@H]3C[C@](C)(C(=O)OCCCn4cc(C=O)c5ccccc54)CC[C@]3(C)CC[C@]12C", "test": "MTT", "setting": "48 h", "IC50": "1.76 µM"}
{"SMILES": "Cc1c2ccncc2c(C)c2c1[nH]c1ccccc12", "test": "MTT", "setting": "72 h", "IC50": "0.45 µg/mL"}
{"SMILES": "N.N.[Cl][Pt][Cl]", "test": "MTT", "setting": "48 h", "IC50": "14 µM"}
{"SMILES": "CC[C@@]1(OC(=O)[C@@H](N)Cc2ccccc2)C(=O)OCc2c1cc1n(c2=O)Cc2cc3cc4c(cc3nc2-1)OCO4", "test": "MTT", "IC50": "0.088 µM"}
{"SMILES": "O=C(O)CCCc1ccc(N(CCCl)CCCl)cc1", "test": "CCK-8", "setting": "48 h", "IC50": "15.1 µM"}
{"SMILES": "CC[C@@]1(OC(=O)[C@@H]2CCCN2)C(=O)OCc2c1cc1n(c2=O)Cc2cc3cc4c(cc3nc2-1)OCO4", "test": "MTT", "IC50": "0.263 µM"}
{"SMILES": "[Cl-].[Cl-].[Co+2]", "test": "MTT", "setting": "48 h", "IC50": "> 150 µM"}
